In ChEMBL document CHEMBL3045055, “Synthesis and antifungal activities of carabrol ester derivatives” (J Agric Food Chem, 2012):
Values after ≈ are worked out from the molar mass of the structure shown.

System: Colletotrichum lagenaria
Assay: Antifungal activity against Colletotrichum lagenaria assessed as inhibition of spore germination at 24 +/- 1 degC for 8 hr (plant disease: on leaf and fruit)
Format: functional, organism-based
How it was run: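 C. lagenarium isolate (Accession No. 36199, Agricultural Culture Collection of China) grown 2 weeks at 25 ± 1 °C on PDA. Conidia flooded off with sterile water, filtered through cheesecloth, and suspended in water with 0.1% (v/v) Tween 20 at 1.0 × 10^6 spore/mL by hemocytometer. Samples dissolved in methanol, diluted with sterile water to test solutions; spore germination inhibition read, IC50 derived.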

Row | SMILES | IC50 [µg/mL]
1 | C=C1C(=O)O[C@@H]2C[C@]3(C)C(CCC(C)OC(=O)c4cnc(C)cn4)[C@@H]3C[C@H]12 (some centres undefined) | 20.5 (≈ 55.3 µM)
2 | C=C1C(=O)O[C@@H]2C[C@]3(C)C(CCC(C)OC(=O)/C=C/c4ccc([N+](=O)[O-])cc4)[C@@H]3C[C@H]12 (some centres undefined) | 22.8 (≈ 53.7 µM)
3 | C=C1C(=O)O[C@@H]2C[C@]3(C)C(CCC(C)OC(=O)/C=C/c4ccc(OC)c(OC)c4)[C@@H]3C[C@H]12 (some centres undefined) | 25.1 (≈ 56.9 µM)
4 | C=C1C(=O)O[C@@H]2C[C@]3(C)C(CCC(C)OC(=O)c4cccc(OC)c4OC)[C@@H]3C[C@H]12 (some centres undefined) [CARABRYL 2,3-DIMETHOXYBENZOATE] | 35.8 (≈ 86.3 µM)
5 | C=C1C(=O)O[C@@H]2C[C@]3(C)C(CCC(C)OC(=O)/C=C/C=C/C)[C@@H]3C[C@H]12 (some centres undefined) [CARABRYL 2,4-HEXADIENOATE] | 8.41 (≈ 24.4 µM)
6 | C=C1C(=O)O[C@@H]2C[C@]3(C)C(CCC(C)OC(=O)c4ccccc4Br)[C@@H]3C[C@H]12 (some centres undefined) [CARABRYL 2-BROMOBENZOATE] | 29.2 (≈ 67.3 µM)
7 | C=C1C(=O)O[C@@H]2C[C@]3(C)C(CCC(C)OC(=O)c4cccnc4Cl)[C@@H]3C[C@H]12 (some centres undefined) [CARABRYL 2-CHLORONICOTINATE] | 4.62 (≈ 11.8 µM)
8 | C=C1C(=O)O[C@@H]2C[C@]3(C)C(CCC(C)OC(=O)c4ccccc4OCC)[C@@H]3C[C@H]12 (some centres undefined) [CARABRYL 2-ETHOXYBENZOATE] | 41.6 (≈ 104 µM)
9 | C=C1C(=O)O[C@@H]2C[C@]3(C)C(CCC(C)OC(=O)c4ccccc4I)[C@@H]3C[C@H]12 (some centres undefined) [CARABRYL 2-IODOBENZOATE] | 39 (≈ 81.3 µM)
10 | C=C1C(=O)O[C@@H]2C[C@]3(C)C(CCC(C)OC(=O)c4ccccc4OC)[C@@H]3C[C@H]12 (some centres undefined) [CARABRYL 2-METHOXYBENZOATE] | 46.1 (≈ 120 µM)
11 | C=C1C(=O)O[C@@H]2C[C@]3(C)C(CCC(C)OC(=O)c4ccccc4C)[C@@H]3C[C@H]12 (some centres undefined) [CARABRYL 2-METHYLBENZOATE] | 52.3 (≈ 142 µM)
12 | C=C1C(=O)O[C@@H]2C[C@]3(C)C(CCC(C)OC(=O)c4cccs4)[C@@H]3C[C@H]12 (some centres undefined) [CARABRYL 2-THIOPHENECARBOXYLATE] | 30.8 (≈ 85.5 µM)
13 | C=C1C(=O)O[C@@H]2C[C@]3(C)C(CCC(C)OC(=O)c4ccc(OC)c(OC)c4)[C@@H]3C[C@H]12 (some centres undefined) [CARABRYL 3,4-DIMETHOXYBENZOATE] | 33 (≈ 79.5 µM)
14 | C=C1C(=O)O[C@@H]2C[C@]3(C)C(CCC(C)OC(=O)c4cccc(Br)c4)[C@@H]3C[C@H]12 (some centres undefined) [CARABRYL 3-BROMOBENZOATE] | 36.7 (≈ 84.7 µM)
15 | C=C1C(=O)O[C@@H]2C[C@]3(C)C(CCC(C)OC(=O)c4cccc(Cl)c4)[C@@H]3C[C@H]12 (some centres undefined) [CARABRYL 3-CHLOROBENZOATE] | 26.7 (≈ 68.7 µM)
16 | C=C1C(=O)O[C@@H]2C[C@]3(C)C(CCC(C)OC(=O)c4cccc(F)c4)[C@@H]3C[C@H]12 (some centres undefined) [CARABRYL 3-FLUOROBENZOATE] | 30.4 (≈ 81.7 µM)
17 | C=C1C(=O)O[C@@H]2C[C@]3(C)C(CCC(C)OC(=O)CCc4c[nH]c5ccccc45)[C@@H]3C[C@H]12 (some centres undefined) [CARABRYL 3-INDOLEPROPIONATE] | 12.8 (≈ 30.4 µM)
18 | C=C1C(=O)O[C@@H]2C[C@]3(C)C(CCC(C)OC(=O)c4cccc(OC)c4)[C@@H]3C[C@H]12 (some centres undefined) [CARABRYL 3-METHOXYBENZOATE] | 49.4 (≈ 129 µM)
19 | C=C1C(=O)O[C@@H]2C[C@]3(C)C(CCC(C)OC(=O)/C=C/c4ccccc4)[C@@H]3C[C@H]12 (some centres undefined) [CARABRYL 3-PHENYLACRYLATE] | 33.2 (≈ 87.3 µM)
20 | C=C1C(=O)O[C@@H]2C[C@]3(C)C(CCC(C)OC(=O)CCc4ccccc4)[C@@H]3C[C@H]12 (some centres undefined) [CARABRYL 3-PHENYLPROPANOATE] | 13.2 (≈ 34.6 µM)

Row | SMILES | IC50 [µg/mL]
21 | C=C1C(=O)O[C@@H]2C[C@]3(C)C(CCC(C)OC(=O)c4ccc(Br)cc4)[C@@H]3C[C@H]12 (some centres undefined) [CARABRYL 4-BROMOBENZOATE] | 31.3 (≈ 72.2 µM)
22 | C=C1C(=O)O[C@@H]2C[C@]3(C)C(CCC(C)OC(=O)Cc4ccc(Br)cc4)[C@@H]3C[C@H]12 (some centres undefined) [CARABRYL 4-BROMOPHENYLACETATE] | 44.4 (≈ 99.3 µM)
23 | C=C1C(=O)O[C@@H]2C[C@]3(C)C(CCC(C)OC(=O)c4ccc(Cl)cc4)[C@@H]3C[C@H]12 (some centres undefined) [CARABRYL 4-CHLOROBENZOATE] | 31.8 (≈ 81.8 µM)
24 | C=C1C(=O)O[C@@H]2C[C@]3(C)C(CCC(C)OC(=O)c4ccc(C#N)cc4)[C@@H]3C[C@H]12 (some centres undefined) [CARABRYL 4-CYANOBENZOATE] | 2.7 (≈ 7.12 µM)
25 | C=C1C(=O)O[C@@H]2C[C@]3(C)C(CCC(C)OC(=O)c4ccc(F)cc4)[C@@H]3C[C@H]12 (some centres undefined) [CARABRYL 4-FLUOROBENZOATE] | 21.2 (≈ 57 µM)
26 | C=C1C(=O)O[C@@H]2C[C@]3(C)C(CCC(C)OC(=O)c4ccc(I)cc4)[C@@H]3C[C@H]12 (some centres undefined) [CARABRYL 4-IODOBENZOATE] | 33.5 (≈ 69.7 µM)
27 | C=C1C(=O)O[C@@H]2C[C@]3(C)C(CCC(C)OC(=O)c4ccc(C(C)C)cc4)[C@@H]3C[C@H]12 (some centres undefined) [CARABRYL 4-ISOPROPYLBENZOATE] | 2.82 (≈ 7.11 µM)
28 | C=C1C(=O)O[C@@H]2C[C@]3(C)C(CCC(C)OC(=O)c4ccc(OC)cc4)[C@@H]3C[C@H]12 (some centres undefined) [CARABRYL 4-METHOXYBENZOATE] | 47.5 (≈ 123 µM)
29 | C=C1C(=O)O[C@@H]2C[C@]3(C)C(CCC(C)OC(C)=O)[C@@H]3C[C@H]12 (some centres undefined) [CARABRYL ACETATE] | 10.8
30 | C=C1C(=O)O[C@@H]2C[C@]3(C)C(CCC(C)OC(=O)Cc4cccc5ccccc45)[C@@H]3C[C@H]12 (stereo partly drawn) [CARABRYL ALPHA-NAPHTHYLACETATE] | 30.3 (≈ 72.3 µM)
31 | C=C1C(=O)O[C@@H]2C[C@]3(C)C(CCC(C)OC(=O)c4cccc5ccccc45)[C@@H]3C[C@H]12 (stereo partly drawn) [CARABRYL ALPHA-NAPHTHYLCARBOXYLATE] | 23.3 (≈ 57.6 µM)
32 | C=C1C(=O)O[C@@H]2C[C@]3(C)C(CCC(C)OC(=O)CCl)[C@@H]3C[C@H]12 (some centres undefined) [CARABRYL CHLOROACETATE] | 4.51 (≈ 13.8 µM)
33 | C=C1C(=O)O[C@@H]2C[C@]3(C)C(CCC(C)OC(=O)c4ccncc4)[C@@H]3C[C@H]12 (some centres undefined) [CARABRYL ISONICOTINATE] | 4.31 (≈ 12.1 µM)
34 | C=C1C(=O)O[C@@H]2C[C@]3(C)C(CCC(C)OC(=O)CCCCCCCCCCC)[C@@H]3C[C@H]12 (some centres undefined) [CARABRYL LAURATE] | 33.6 (≈ 77.7 µM)
35 | C=C1C(=O)O[C@@H]2C[C@]3(C)C(CCC(C)OC(=O)CCC)[C@@H]3C[C@H]12 (some centres undefined) [CARABRYL N-BUTYRATE] | 20.8 (≈ 65 µM)
36 | C=C1C(=O)O[C@@H]2C[C@]3(C)C(CCC(C)OC(=O)CCCC)[C@@H]3C[C@H]12 (some centres undefined) [CARABRYL N-PENTANOATE] | 31.2 (≈ 93.3 µM)
37 | C=C1C(=O)O[C@@H]2C[C@]3(C)C(CCC(C)OC(=O)c4cccnc4)[C@@H]3C[C@H]12 (some centres undefined) [CARABRYL NICOTINATE] | 8.26 (≈ 23.2 µM)
38 | C=C1C(=O)O[C@@H]2C[C@]3(C)C(CCC(C)OC(=O)CC)[C@@H]3C[C@H]12 (some centres undefined) [CARABRYL PROPANOATE] | 23.3 (≈ 76 µM)
39 | N#Cc1c(Cl)c(Cl)c(Cl)c(C#N)c1Cl [CHLOROTHALONIL] | 0.87 (≈ 3.27 µM)
